In ChEMBL document CHEMBL1143911, “Studies on quinones. Part 42: Synthesis of furylquinone and hydroquinones with antiproliferative activity against human tumor cell lines” (2008):

How the values were obtained:
Format in all cases: functional
NCI-H460 = assay: Cytotoxicity against human NCI-H460 cells after 48 hrs; conditions: NCI-H460, 48 h
Method in brief: (§1)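 Adherent cells kept in RPMI-1640 with 5% heat-inactivated FBS, 2 mM glutamine and 50 µg/mL gentamycin at 37 °C, 5% CO2. Plated at 7.5 × 10⁴ cells/mL, attached overnight, then given five concentrations (maximum 150 µM; DMSO stocks diluted in medium) for 48 h. Fixed in situ, SRB-stained, absorbance at 492 nm. GI50 (50% inhibition of net growth) taken from dose–response curves.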

MCF7 = assay: Cytotoxicity against human MCF7 cells after 48 hrs; conditions: MCF7, 48 h
Method in brief: as §1, with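 “1.5” for “7.5”, “10⁵” for “10⁴”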

SF-268 = assay: Cytotoxicity against human SF268 cells after 48 hrs; conditions: SF-268, 48 h
Method in brief: as §1, with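 “1.5” for “7.5”, “10⁵” for “10⁴”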

| SMILES | GI50 (NCI-H460) [µM] | GI50 (MCF7) [µM] | GI50 (SF-268) [µM] |
| --- | --- | --- | --- |
| CN(C)/N=C/c1ccc(-c2c(O)ccc(O)c2C=O)o1 | 93 | 29.4 | 38.3 |
| CN(C)/N=C/c1ccc(C2=C(Cl)C(=O)c3ccccc3C2=O)o1 | 10.9 | 8.1 | 9.3 |
| CN(C)/N=C/c1ccc(C2=CC(=O)C=CC2=O)o1 | 148 | 33.5 | 100 |
| CCCCSc1c(O)ccc(O)c1C(C)=O | 63.3 | 29.2 | 27.5 |
| O=Cc1c(O)ccc(O)c1Cl | 122 | 15.6 | 18.8 |
| O=Cc1ccc(-c2c(O)ccc(O)c2C=O)o1 | 80.2 | 20.3 | 35.8 |
| COC1=CC(=O)C(c2ccc(/C=N/N(C)C)o2)=CC1=O | 27.2 | 8.2 | 9.1 |
| CN(C)/N=C/c1ccc(C2=CC(=O)c3ccccc3C2=O)o1 | 6.8 | 7.7 | 6.5 |
| COc1cccc2c1C(=O)c1c(O)c3c(c(O)c1C2=O)C[C@@](O)(C(=O)CO)C[C@@H]3O[C@H]1C[C@H](N)[C@H](O)[C@H](C)O1 [DOXORUBICIN] | 0.094 | 0.0428 | 0.093 |
